Apaf-1 act: activates human Apaf-1 apoptosome. Apaf-1 apoptosome caspase-3 activation, DEVD-Rh110 fluorescence; hits give low values. AID 489031. activity change, negative = activation, % at 20 µM. O14727. 330,000 compounds, 0.31% hits;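 active means activity change at or below -40% at 20 µM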
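Assay system – biochemical Apaf-1 apoptosome reconstitution · Medium – 20 mM HEPES buffer, pH 7.5, containing CHAPS and BSA · Incubation – 30 min preincubation, 50 min reaction, room temperature · Measured by – Caspase-3-released Rh110 fluorescence, 540 nm emission, 480 nm excitation · Read-out – Caspase-3 cleavage activity downstream of Apaf-1 activation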
Rh110 act interf: counter-screen for Apaf-1 activators: fluorescence interference. shares compounds with Apaf-1 act. Rh110 fluorescence interference, quenched caspase reaction, Ex480/Em540. fluorescence interference (activity change), % at 20 µM, hits read low. 980 tested, under 10 active. AID 504616;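 active means mean activity change at or below -40% when tested at 20 µM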
Apaf-1 act conf2: Apaf-1 (human) activation, single-dose confirmed. shares compounds with Apaf-1 act. reconstituted apoptosome caspase-3 activity, DEVD-Rh110 fluorescence; hits give low values. activity change, negative = activation, % at 20 µM. 980 compounds, 5% hits. AID 504617;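 active means mean activity change at or below -40%, meaning activation of 40% or more, at 20 µM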
Of the large screens only hits and unclear results are named; the others gave an inactive call (follow-up assays come after a bar, where shown). Not all results are given here.

COc1ccc2[nH]c3c(C)c4ccncc4c(C)c3c2c1	none
NC1=Nc2cccc3cccc1c23	none
CCOC(=O)c1ccc(Nc2nc(N)c3cc(OC)c(OC)cc3n2)cc1	none
CCN(CC)c1ccc(C=Nc2ccc(N(C)C)cc2)c(O)c1	none
COc1ccc2cc3cc(C(=O)NCCCN4CCc5ccccc5C4)sc3nc2c1	none
Cc1c(CCO)c(=O)[nH]n1S(=O)(=O)c1cccc(C(F)(F)F)c1	Apaf-1 act -92 | Rh110 act interf inactive | Apaf-1 act conf2 inactive
COc1cc2[nH]c(=O)n(Cc3ccc(C(=O)NC4CCCC4)cc3)c(=O)c2cc1OC	Apaf-1 act -53 | Rh110 act interf inactive | Apaf-1 act conf2 inactive
COc1ccc(O[C@H]2C=C[C@@H](c3ccccc3)O[C@@H]2CO/N=C(\C)CCN2CCc3nc(-c4ccccc4)c(-c4ccccc4)cc3C2)cc1	none
CCCCCc1ccc(OCCCC[n+]2ccc(C)cc2)c(CCCCC)c1	none
COc1ccc(Nc2ccc(C(=O)O)cc2[N+](=O)[O-])cc1	Apaf-1 act -64 | Rh110 act interf inactive | Apaf-1 act conf2 inactive
N#Cc1c(N(CCO)CCO)nc(N)c2c(N)nc3c(c12)CC(=O)N3CC1CCCO1 (stereo unspecified)	none
CCCOc1ccc(N)cc1N	none
COc1ccc2cc1Oc1ccc(cc1)C[C@H]1c3c(cc4c(c3Oc3cc5c(cc3OC)CCN(C)[C@@H]5C2)OCO4)CCN1C	none
O=c1[nH]nc(CNc2ccc(O)cc2)c2ccccc12	none
CCN(CC)c1ccc(N=C2C(=O)Nc3ccccc32)cc1	none
Cc1cccc(NC(=O)CN2CCN(C(=O)c3oc4c(Cl)cccc4c3C)CC2)c1C	none
COc1cccc(C(c2c(C)[nH]n(-c3ccccc3)c2=O)c2c(C)[nH]n(-c3ccccc3)c2=O)c1O	none
COC(=O)c1ccc(N2CC3CNC(=O)C2(C(=O)OC)N3C)cc1 (stereo unspecified)	none
O=c1[nH]c(Nc2ccccc2Cl)cc2ccccc12	none
C#CCOCCOCCOCCNc1nc(N2CCN(C(=O)CCCCCCCCCCNC(=O)[C@H]([C@@H](C)CC)n3cc(CCCCN=C(N)N)nn3)CC2)nc(N2CCN(C(=O)CCCCCCCCCCNC(=O)[C@H](CO)n3cc(CCCCCN)nn3)CC2)n1	none
O=C(NCC(c1ccc(F)cc1)N1CCOCC1)c1cccnc1Sc1ccccc1 (stereo unspecified)	Apaf-1 act -57 | Rh110 act interf inactive | Apaf-1 act conf2 inactive
CC1=NN(c2ccccc2)C(=O)/C1=C/c1cccc(C)c1	none
CCN1CCc2c(sc(NC(=O)c3cc4ccccc4cc3OC)c2C(N)=O)C1	none
O=C(NCCc1ccccc1)c1ccc2nc(-c3ccco3)c(-c3ccco3)nc2c1	none
COc1ccc(C2C(C#N)=C(N)Oc3n[nH]c(-c4ccccn4)c32)c(OC)c1OC (stereo unspecified)	Apaf-1 act -508 | Rh110 act interf inactive | Apaf-1 act conf2 inactive
O=C1C(=O)N(CCN2CCOCC2)C(c2ccccc2)/C1=C(\O)c1ccc2c(c1)OCCO2 (stereo unspecified)	none
CCOC(=O)c1c(CSC(=N)N)n(-c2ccc(C)cc2)c2cc(Br)c(OC(C)=O)cc12	none
Cc1[nH]n(-c2ccccc2)c(=O)c1C(C[N+](=O)[O-])c1ccccc1Cl (stereo unspecified)	none
CC1CN(C(=O)c2cccc(S(=O)(=O)NCc3ccccc3)c2)CC(C)O1 (stereo unspecified)	none
Cn1c(=O)c2c(-c3ccc(C(C)(C)C)cc3)n(N3CCOCC3)cc2n(C)c1=O	Apaf-1 act -60 | Rh110 act interf inactive | Apaf-1 act conf2 inactive
S=C(NCCc1ccc(Cl)cc1)NCc1ccco1	Apaf-1 act -154 | Rh110 act interf inactive | Apaf-1 act conf2 inactive
O=C(Cc1cccc(C(F)(F)F)c1)OCC(=O)N1CCN(S(=O)(=O)c2ccc(Cl)cc2)CC1	none
CCN1CCN(Cc2ccc(NC(=O)c3cc(NC(=O)C4=NN(c5ccccc5)C(=O)C4)cc(OC)c3)cc2C(F)(F)F)CC1	none
CC(C)(C)C(=O)NC1=NN(c2c(Cl)cc(Cl)cc2Cl)C(=O)C1	none
CCCCCCOc1ccc(/C(C)=N/NC2=NCCN2)cc1[N+](=O)[O-]	none
Oc1ccc(N=Cc2ccc(-c3cccs3)s2)cc1	none
COc1ccc(CC(=O)Nc2ccc(S(=O)(=O)Nc3onc(C)c3C)cc2)cc1OC	Apaf-1 act -91 | Rh110 act interf inactive | Apaf-1 act conf2 inactive
CCOc1ccc(-c2nc(CSc3nnc(N)s3)cs2)cc1	Apaf-1 act -523 | Rh110 act interf inactive | Apaf-1 act conf2 inactive
Cc1ccc(NC(=S)Nc2cccc3cnccc23)c(C)c1	none
O=[N+]([O-])c1ccc(-c2ccc(C=Nc3cccc4ccccc34)o2)cc1	none
COc1ccccc1C(C)NC(=O)C1CCN(S(=O)(=O)c2cccs2)CC1 (stereo unspecified)	Apaf-1 act -53 | Rh110 act interf inactive | Apaf-1 act conf2 inactive
CCN1CCN(C(=O)CN(c2cc(OC)ccc2OC)S(C)(=O)=O)CC1	Apaf-1 act -191 | Rh110 act interf inactive | Apaf-1 act conf2 inactive
CN1C[C@H](C(=O)N[C@]2(C)O[C@@]3(O)[C@@H]4CCCN4C(=O)[C@H](Cc4ccccc4)N3C2=O)CC2c3cccc4[nH]cc(c34)C[C@H]21 (stereo partly specified)	none

Screening data from PubChem.
